Assay results published in ChEMBL document CHEMBL3351740, “Identification of a novel aminotetralin class of HDAC6 and HDAC8 selective inhibitors” (J Med Chem, 2014).

Experiments:
[1] = system: Liver; experiment: Stability in mouse liver microsomes at 1 uM after 3 to 30 mins by LC-MS/MS analysis; assay type: ADME
Summary of the method: (§1)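 Liver microsomes at 0.5 mg/mL (human or mouse) in 100 mM potassium phosphate, pH 7.4, with 1 μM compound, prewarmed 10 min at 37 °C. Reaction started with NADPH (10 mM) and stopped at 0, 3, 6, 9, 15 and 30 min with ice-cold methanol holding tolbutamide internal standard. Centrifuged 10 min at 4 °C; supernatant analysed by LC-MS/MS.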

[2] = system: Liver microsome; experiment: Stability in human liver microsomes at 1 uM after 3 to 30 mins by LC-MS/MS analysis; assay type: ADME; summary of the method: as §1

- Stability [1]: Stable
- Stability [2]: Stable
SMILES: O=C(NO)c1ccc2c(c1)C[C@H](Nc1nccc(-c3cccnc3)n1)CC2
